# Calls of active or inactive are those of the source. The rule behind the calls is not given here.
# Tests used:
# [1] = target: T1, Dopamine receptor (Rattus norvegicus) (UniProt P25115+P19020+P30729+P18901+P61169); test: Subcutaneous dose giving half-maximal decrease of Dopa formation in the rat brain (striatum); assay type: functional, tissue-based
# [2] = target: T1, Dopamine receptor (Rattus norvegicus); test: Subcutaneous dose giving half-maximal decrease of Dopa formation in the rat brain (limbic); assay type: functional, tissue-based
# [3] = target: T2, Serotonin (5-HT) receptor (Rattus norvegicus) (UniProt P35563+P35365+P32305+P31388+Q9JJ16+P28564+P30994+Q62758+P08909+P14842+P30940+P35364+P19327+P28565); test: Subcutaneous dose giving half-maximal decrease of 5-HTP formation in the rat brain hemispheres (cortex); assay type: functional, tissue-based
# Procedure, shortened: (§1)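 Male Sprague-Dawley rats (200–350 g) were reserpinized. Reserpine was dissolved in glacial acetic acid and made up with 5.5% glucose. Test drug was given sc in saline, at neutral pH, 5 or 10 mL/kg. Brain-part 5-HTP formation was measured spectrofluorometrically. ED50 (half-maximal decrease) came from 4–6 dose levels, n = 3-5.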
# [4] = target: T2, Serotonin (5-HT) receptor (Rattus norvegicus); test: Subcutaneous dose giving half-maximal decrease of 5-HTP formation in the rat brain (striatum); assay type: functional, tissue-based; procedure, shortened: as §1
# [5] = target: T2, Serotonin (5-HT) receptor (Rattus norvegicus); test: Subcutaneous dose giving half-maximal decrease of 5-HTP formation in the rat brain (limbic); assay type: functional, tissue-based; procedure, shortened: as §1
# [6] = tested on: Rattus norvegicus; test: Compound was tested for subcutaneous dose giving half-maximal decrease of Dopa formation in the rat brain (striatum); assay type: functional; conditions: sc
# [7] = tested on: Rattus norvegicus; test: Compound was tested for subcutaneous dose giving half-maximal decrease of Dopa formation in the rat brain (limbic); assay type: functional; conditions: sc
# [8] = tested on: Rattus norvegicus; test: Compound was tested for subcutaneous dose giving half-maximal decrease of 5-HTP formation in the rat brain (limbic); Inactive; assay type: functional, organism-based; procedure, shortened: as §1
# [9] = tested on: Rattus norvegicus; test: Compound was tested for subcutaneous dose giving half-maximal decrease of 5-HTP formation in the rat brain hemispheres (cortex); Inactive; assay type: functional, organism-based; procedure, shortened: as §1
# [10] = tested on: Rattus norvegicus; test: Compound was tested for subcutaneous dose giving half-maximal decrease of 5-HTP formation in the rat brain (striatum); Inactive; assay type: functional, organism-based; procedure, shortened: as §1
SMILES,ED50 [1],ED50 [2],ED50 [3] [µmol/kg],ED50 [4] [µmol/kg],ED50 [5] [µmol/kg],ED50 [6] [µmol/kg],ED50 [7] [µmol/kg],ED50 [8],ED50 [9],ED50 [10]
CCN(CC)C1CCc2cccc(O)c2C1 (stereo not given),inactive,inactive,0.07,0.068,0.054,–,–,–,–,–
CCCN(CCC)C1CCc2cccc(O)c2C1 (racemic),inactive,inactive,0.063,0.052,0.052,–,–,–,–,–
CCN(CC)C(=O)[C@@H]1C=C2c3cccc4[nH]cc(c34)C[C@H]2N(C)C1 [LYSERGIDE],–,–,0.036,0.035,0.036,0.395,0.39,–,–,–
CCCN(CCC)[C@@H]1CCc2cccc(O)c2C1,inactive,inactive,0.05,0.047,0.036,–,–,–,–,–
CCCCNC1CCc2cccc(O)c2C1 (stereo not given),inactive,inactive,6.3,4.5,4.3,–,–,–,–,–
CCCN(CCC)C1CCc2c(OC)ccc(OC)c2C1 (stereo not given),–,–,–,–,–,1.24,0.905,inactive,inactive,inactive
CN(C)C1CCc2cccc(O)c2C1 (stereo not given),inactive,inactive,0.36,0.43,0.38,–,–,–,–,–
CC(C)NC1CCc2cccc(O)c2C1 (stereo not given),inactive,inactive,4.1,2.9,2.6,–,–,–,–,–
CCNC1CCc2cccc(O)c2C1 (stereo not given),inactive,inactive,0.22,0.2,0.27,–,–,–,–,–
CCCCCCCCNC1CCc2cccc(O)c2C1 (stereo not given),inactive,inactive,–,–,–,–,–,inactive,inactive,inactive
CCCN(CC)C1CCc2cccc(O)c2C1 (stereo not given),inactive,inactive,0.066,0.059,0.057,–,–,–,–,–
CCCN(CCC)[C@H]1CCc2cccc(O)c2C1,inactive,inactive,0.077,0.065,0.061,–,–,–,–,–
CNC1CCc2cccc(O)c2C1 (stereo not given),inactive,inactive,1.8,1.6,1.5,–,–,–,–,–
Oc1cccc2c1CC(N1CCCCC1)CC2 (stereo not given),inactive,inactive,1.4,1.1,1.6,–,–,–,–,–
CCCNC1CCc2cccc(O)c2C1 (stereo not given),inactive,inactive,0.18,0.15,0.14,–,–,–,–,–
CCCCN(CCC)C1CCc2cccc(O)c2C1 (stereo not given),inactive,inactive,0.34,0.26,0.27,–,–,–,–,–
CCCN(CCC)C1CCc2cccc(OC)c2C1 (stereo not given),inactive,inactive,0.23,0.29,0.34,–,–,–,–,–
CCCCN(CCCC)C1CCc2cccc(O)c2C1 (stereo not given),inactive,inactive,5.7,6.6,5,–,–,–,–,–
CCCN(Cc1ccccc1)C1CCc2cccc(O)c2C1 (stereo not given),inactive,inactive,2.3,2.9,2.7,–,–,–,–,–
CCCN(CCC)C1CCc2c(O)ccc(O)c2C1 (stereo not given),–,–,–,–,–,5.4,5.2,inactive,inactive,inactive

# Source: ChEMBL document CHEMBL1122750, “8-Hydroxy-2-(alkylamino)tetralins and related compounds as central 5-hydroxytryptamine receptor agonists” (1984)
